For one assay, the system named is Blood. Description: Antiinflammatory activity in human whole blood assessed as inhibition of LPS-induced TNFalpha production at 10 uM treated for 30 mins followed by 5 hrs LPS challenge by ELISA-based WBCCS assay. The assay is classed as functional. Summed up:
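Human whole blood cells exposed to compound 30 min, then LPS-stimulated; supernatants collected after 5 h and TNF-α determined by ELISA; expressed as percent inhibition.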
On the technique in general: In an ELISA, binding on a coated surface is turned into a signal by an enzyme label.

In assay [1] the test system is PBMC. Description: Antiinflammatory activity in human PBMC assessed as inhibition of LPS-induced TNFalpha production treated for 30 mins followed by 5 hrs LPS challenge by ELISA assay. It counts as functional, cell-based. As to conditions: for pIC50: read-out: IC50. Summed up:
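Human PBMC pre-treated with compound (0.03–100 µM) for 30 min, then LPS-stimulated 5 h; TNF-α measured. Controls: DMSO vehicle with LPS, unstimulated cells, rolipram standard. Mean ± S.E.M. of three experiments; IC50 from concentration–response.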

The test system of assay [2] is PBMC. Description: Cytotoxicity against human PBMC by MTS assay. It counts as cell-based. Summed up: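 Viability of human PBMC determined by MTS across the concentrations tested in the LPS-stimulated TNF-α assay.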
Background: Formazan colour is commonly taken as a measure of viable cells.

Another assay relates to Mus musculus. Description: Antiinflammatory activity in BALB/c mouse assessed as inhibition of LPS-induced TNFalpha production in plasma at 100 mg/kg, po by ELISA. It counts as functional. Summed up: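 BALB/c mice dosed orally, vehicle 0.5% carboxymethylcellulose, rolipram as standard; LPS given 1 h later. Blood drawn 1.5 h after LPS; plasma TNF-α quantified by ELISA.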

Results on 28 compounds are retold here after ChEMBL document CHEMBL1777800, “Novel diarylheptanoids as inhibitors of TNF-α production” (Bioorg Med Chem Lett, 2011).

pIC50: −log10 of the molar value. Active and inactive are the calls of the source. The calls are words filed in the database; no cut-off is given here. Bounds are passed on as bounds.

On to `N#Cc1ccc(CCC(=O)/C=C/CCc2cccnc2)cc1`, for which the inhibition (in general, the change of the read-out against control, counted positive when it falls) at 10 µM in the assay with Blood was 9%. As to `COc1cc(CCC(=O)CC(O)CCc2cccnc2)cc(OC)c1OC` (stereo not drawn), the inhibition at 10 µM with Blood was found to be 12%.

Take `O=C(CCc1ccc2c(c1)OCO2)CC(O)CCc1cccnc1` (stereo not drawn): in the assay on Blood, the inhibition at 10 µM was determined as 41%. Still for that read-out and setting: the same measure for `COc1cc(CCC(=O)/C=C/CCc2cccnc2)cc(OC)c1OC`: 23%. Same read-out and setting: the result for `COc1ccc(COc2cc(CCC(=O)/C=C/CCc3cccnc3)ccc2OC)cc1` reads 19%. Consider `COc1ccc(CCC(=O)/C=C/CCc2cccnc2)cc1OC`, for which, in the assay on Blood, the inhibition at 10 µM amounted to 56%. Moreover, in the assay on PBMC [1], the inhibition result was “Dose-dependent effect” and the pIC50 (usually the IC50 on a negative log10 scale, so that one unit is a factor of ten) was 5.60. In addition, in the assay on PBMC [2], the pIC50 is 4.10. In addition, the inhibition in vivo (in general, the relative decrease from the control value, in per cent) at 100 mg/kg with Mus musculus stood at 50%. `Cc1cccc(CCC(=O)/C=C/CCc2cccnc2)c1`: the inhibition at 10 µM with Blood is 25%. In the case of `COc1ccc(COc2cc(CCC(=O)CC(O)CCc3cccnc3)ccc2OC)cc1` (stereo not drawn), the inhibition at 10 µM with Blood was 44%. Moreover, the pIC50 is 5.24 in the assay on PBMC [1] and less than 4.00 with PBMC [2]. Further, the inhibition in vivo at 100 mg/kg in the assay on Mus musculus stood at 71%. Take `CN(C)c1ccc(CCC(=O)CC(O)CCc2cccnc2)cc1` (stereo not drawn): the inhibition at 10 µM in the assay on Blood turned out to be 0%. Still for that read-out and setting: the same measure for `COc1ccc(COc2ccc(CCC(=O)CC(O)CCc3cccnc3)cc2OC)cc1` (stereo not drawn): 2%. The same measure, in the same setting: the same measure for `O=C(/C=C/CCc1cccnc1)CCc1ccc(F)cc1`: 35%.

Regarding `O=C(/C=C/CCc1cccnc1)CCc1ccccc1`, the inhibition at 10 µM in the assay on Blood was found to be 0%. For `COc1ccc(COc2ccc(CCC(=O)/C=C/CCc3cccnc3)cc2OC)cc1`, the inhibition at 10 µM with Blood is 40%. Moreover, the pIC50 with PBMC [1] was 4.62; with PBMC [2], less than 4.00. The inhibition in vivo at 100 mg/kg in the assay on Mus musculus turned out to be 75%. Turning to `COc1ccc(OC)c(CCC(=O)/C=C/CCc2cccnc2)c1`, the inhibition at 10 µM in the assay on Blood was found to be 0%. On the same count and under the same terms, the same measure for `COc1ccc(OC)c(CCC(=O)CC(O)CCc2cccnc2)c1` (stereo not drawn): 0%; for `COc1cccc(CCC(=O)CC(O)CCc2cccnc2)c1OC` (stereo not drawn): 10%; for `COc1ccc(CCC(=O)CC(O)CCc2cccnc2)c(OC)c1` (stereo not drawn): 22%. Still for that read-out and setting: the result for `COc1ccc(CCC(=O)CC(O)CCc2cccnc2)cc1OC` (stereo not drawn) reads 18%. As for `COc1cc(/C=C/C(=O)CC(=O)/C=C/c2ccc(O)c(OC)c2)ccc1O` [CURCUMIN], the IC50 (in general, the concentration at which inhibition is half-maximal) in the assay with PBMC [1] came out at 2.71 µM. Besides, the inhibition entry with Mus musculus is “inactive”. As to `CN(C)c1ccc(CCC(=O)/C=C/CCc2cccnc2)cc1`, in the assay with Blood, the inhibition at 10 µM turned out to be 32%. On the same count and under the same terms, the result for `COc1cccc(CCC(=O)/C=C/CCc2cccnc2)c1OC` reads 33%; that for `O=C(CCc1ccc(Cl)cc1)CC(O)CCc1cccnc1` (stereo not drawn), 16%.

As to `O=C(CC(O)CCc1cccnc1)/C(=C\CCc1cccnc1)Cc1ccc(Cl)cc1` (stereo not drawn), in the assay with Blood, the inhibition at 10 µM stood at 32%.

For the compound `N#Cc1ccc(CCC(=O)CC(O)CCc2cccnc2)cc1` (stereo not drawn), the inhibition at 10 µM in the assay on Blood came out at 35%. In the case of `Cc1cccc(CCC(=O)CC(O)CCc2cccnc2)c1` (stereo not drawn), the inhibition at 10 µM in the assay on Blood is 11%. Still for that read-out and setting: the result for `O=C(CCc1ccc(F)cc1)CC(O)CCc1cccnc1` (stereo not drawn) reads 34%. Regarding `COc1ccc(CCC(=O)/C=C/CCc2cccnc2)c(OC)c1`, the inhibition at 10 µM in the assay with Blood turned out to be 56%. Besides, in the assay with PBMC [1], the inhibition result was “Dose-dependent effect” and the pIC50 is 5.70. In the assay with PBMC [2], this compound gave a pIC50 of 4.42. Further, the inhibition in vivo at 100 mg/kg in the assay on Mus musculus is 79%. Regarding `O=C(CCc1ccccc1)CC(O)CCc1cccnc1` (stereo not drawn), the inhibition at 10 µM in the assay on Blood is 3%.
